The text below walks through data of ChEMBL document CHEMBL1759847, “Design and synthesis of isoquinolines and benzimidazoles as RAF kinase inhibitors” (Bioorg Med Chem Lett, 2011).

This assay deals with RAF proto-oncogene serine/threonine-protein kinase (Homo sapiens, UniProt P04049). Nature of the assay: Inhibition of human cRAF using [gamma-33P-ATP] as a substrate by scintillation counting. An outline of the steps: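 Recombinant human c-RAF (5–10 mU) in 25 mM Tris pH 7.5 with 0.02 mM EGTA, 10 mM Mg acetate and 0.66 mg/mL myelin basic protein as phosphoacceptor; started by adding MgATP mix containing [γ-33P]ATP (approx. 500 cpm/pmol). Incubated 40 min at room temperature, stopped with 3% phosphoric acid, spotted on P30 filtermat, washed, dried and counted by scintillation.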
RAF proto-oncogene serine/threonine-protein kinase, sequence (P04049 whole entry): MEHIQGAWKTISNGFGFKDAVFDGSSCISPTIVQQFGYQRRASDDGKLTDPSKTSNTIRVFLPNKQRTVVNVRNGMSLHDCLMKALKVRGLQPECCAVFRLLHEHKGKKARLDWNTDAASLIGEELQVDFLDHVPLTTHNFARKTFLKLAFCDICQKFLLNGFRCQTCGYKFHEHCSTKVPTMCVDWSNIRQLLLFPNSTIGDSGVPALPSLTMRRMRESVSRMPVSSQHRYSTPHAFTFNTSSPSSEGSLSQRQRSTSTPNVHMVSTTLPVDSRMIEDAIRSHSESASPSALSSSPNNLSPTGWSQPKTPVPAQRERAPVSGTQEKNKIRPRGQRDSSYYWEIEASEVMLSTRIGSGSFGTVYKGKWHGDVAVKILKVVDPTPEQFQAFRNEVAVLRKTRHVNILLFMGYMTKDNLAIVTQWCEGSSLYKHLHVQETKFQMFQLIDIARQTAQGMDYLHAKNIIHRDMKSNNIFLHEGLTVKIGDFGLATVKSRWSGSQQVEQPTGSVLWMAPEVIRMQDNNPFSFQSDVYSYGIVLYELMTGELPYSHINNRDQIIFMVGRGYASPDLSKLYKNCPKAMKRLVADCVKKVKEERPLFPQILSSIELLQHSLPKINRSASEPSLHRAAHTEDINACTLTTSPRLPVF

In turn, `CNC(=O)c1cc2ccc(CCNC(=O)Nc3cc(C)c(Cl)cc3OC)cc2cn1` registered a concentration for half-maximal inhibition (IC50) of 190 nM. `CNC(=O)c1cc2ccc(CCNC(=O)Nc3cccc(C(F)(F)F)c3)cc2cn1` displayed an IC50 of 360 nM.

`CNC(=O)c1cc2ccc(CCNC(=O)Nc3cccc(OC(F)(F)F)c3)cc2cn1` had a 50% inhibitory concentration (IC50) of 260 nM. In the case of `CNC(=O)c1cc2ccc(CCNC(=O)Nc3cccc(S(=O)(=O)C(F)(F)F)c3)cc2cn1` it was 200 nM; in that of `CNC(=O)c1cc2ccc(CCNC(=O)Nc3ccc(C(F)(F)F)cc3)cc2cn1`, 370 nM; in that of `CNC(=O)c1cc2ccc(CCNC(=O)Nc3ccc(C)c(C(F)(F)F)c3)cc2cn1`, 200 nM. Under `CNC(=O)c1cc2ccc(CCNC(=O)Nc3ccc(Cl)c(C(F)(F)F)c3)cc2cn1` stands 160 nM. Under `CNC(=O)c1cc2ccc(CCNC(=O)Nc3ccc(F)c(C(F)(F)F)c3)cc2cn1` stands 240 nM; under `CNC(=O)c1cc2ccc(CCNC(=O)Nc3cc(C(F)(F)F)ccc3F)cc2cn1`, 250 nM; under `CNC(=O)c1cc2ccc(CCNC(=O)Nc3cc(C(F)(F)F)ccc3OC)cc2cn1`, 120 nM.

Consider `CNC(=O)c1cc2ccc(CCNC(=O)Nc3cc(C(F)(F)F)ccc3OCCN(C)C)cc2cn1`, for which inhibition was half-maximal at 450 nM (IC50).

`CNC(=O)c1cc2ccc(CCNC(=O)Nc3cc(Cl)c(C)cc3OC)cc2cn1` yielded an IC50 of 110 nM. Under `CNC(=O)c1cc2ccc(CCNC(=O)Nc3cc(C(F)(F)F)c(Cl)cc3OC)cc2cn1` stands 80 nM; under `CNC(=O)c1cc2ccc(CCNC(=O)Nc3cc(C(F)(F)F)c(Cl)cc3OCCN(C)C)cc2cn1`, 340 nM. Under `CNC(=O)c1nc2ccc(CCNC(=O)Nc3cc(C(F)(F)F)ccc3OC)cc2[nH]1` stands 340 nM; under `COC(=O)Nc1nc2ccc(CCNC(=O)Nc3cc(C(F)(F)F)ccc3OC)cc2[nH]1`, 810 nM; under `COc1ccc(C(F)(F)F)cc1NC(=O)NCCc1ccc2nc(NC(C)=O)[nH]c2c1`, 170 nM. Under `CNC(=O)c1nc2ccc(CCNC(=O)Nc3ccc(Cl)c(C(F)(F)F)c3)cc2[nH]1` stands 280 nM; under `COC(=O)Nc1nc2ccc(CCNC(=O)Nc3ccc(Cl)c(C(F)(F)F)c3)cc2[nH]1`, 660 nM; under `CC(=O)Nc1nc2ccc(CCNC(=O)Nc3ccc(Cl)c(C(F)(F)F)c3)cc2[nH]1`, 140 nM.

`CC(=O)Nc1nc2ccc(CCNC(=O)Nc3cccc(C(F)(F)F)c3)cc2[nH]1` showed an IC50 of 480 nM.

`CC(=O)Nc1nc2ccc(CCNC(=O)Nc3ccc(Cl)c(Cl)c3)cc2[nH]1`: the concentration for half-maximal inhibition (IC50) is 480 nM. Under `CC(=O)Nc1nc2ccc(CCNC(=O)Nc3ccc(C)c(Cl)c3)cc2[nH]1` stands 530 nM; under `COc1cc(C)c(Cl)cc1NC(=O)NCCc1ccc2nc(NC(C)=O)[nH]c2c1`, 190 nM; under `COc1cc(Cl)c(C)cc1NC(=O)NCCc1ccc2nc(NC(C)=O)[nH]c2c1`, 320 nM. Compound `CNCCOc1ccc(C)cc1NC(=O)NCCc1ccc2nc(NC(C)=O)[nH]c2c1` returned a half-inhibitory concentration (IC50) of 580 nM. In the case of `CNCCOc1cc(Cl)c(C)cc1NC(=O)NCCc1ccc2nc(NC(C)=O)[nH]c2c1` it was 490 nM; in that of `CNCCOc1ccc(C(F)(F)F)cc1NC(=O)NCCc1ccc2nc(NC(C)=O)[nH]c2c1`, 210 nM; in that of `CNCCOc1cc(Cl)c(C(F)(F)F)cc1NC(=O)NCCc1ccc2nc(NC(C)=O)[nH]c2c1`, 230 nM. Turning to `CC(=O)Nc1nc2ccc(CCNC(=O)Nc3cc(C)c(Cl)cc3OCCN)cc2[nH]1`, 550 nM corresponded to half-maximal inhibition (IC50). In the case of `CC(=O)Nc1nc2ccc(CCNC(=O)Nc3cc(C(F)(F)F)ccc3OCCN)cc2[nH]1` it was 250 nM; in that of `CC(=O)Nc1nc2ccc(CCNC(=O)Nc3cc(C(F)(F)F)c(Cl)cc3OCCN)cc2[nH]1`, 180 nM. Under `CC(=O)Nc1nc2ccc(CCNC(=O)Nc3cc(C(F)(F)F)ccc3OCC3CCCN3)cc2[nH]1` (stereo not drawn) stands 230 nM.

Usually IC50 stands for the concentration that gives 50% inhibition. Low values mean greater potency in that assay, high ones weaker potency in that assay.
